Test results taken from ChEMBL document CHEMBL2016528, “Synthesis and biological evaluation of bifendate-chalcone hybrids as a new class of potential P-glycoprotein inhibitors” (Bioorg Med Chem, 2012).
pIC50: −log10 of the molar value. Activity calls are given as the source filed them. The rule behind the calls is not given here.

Legend:
[1] = test system: K562; test: Cytotoxicity against human K562 cells after 72 hrs by MTS assay; format: cell-based; conditions: K562, 72 h
Procedure, shortened: (§1)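 Cells (1×10⁴/well) seeded and grown 24 h, then exposed to a range of compound concentrations for 72 h at 37 °C, 5% CO₂. MTS added for 3 h, absorbance read at 490 nm. IC50 = concentration giving 50% growth decrease, taken from dose–response curves; mean of triplicate experiments. K562/A02 is the adriamycin-induced P-gp-overexpressing subline.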

[2] = Cytotoxicity against human K562/A02 cells overexpress P-gp after 72 hrs by MTS assay; format: ADME, cell-based; conditions: K562/A02, 72 h; procedure, shortened: as §1
[3] = test system: P-glycoprotein (P-gp); test: Ratio of IC50 for human K562/A02 cells overexpress P-gp to IC50 for human K562 cells; format: cell-based; conditions: K562/A02 cells overexpressing P-gp and parental K562 cells, read-out: Ratio IC50
[4] = test system: K562; test: Growth inhibition of human K562 cells at 0.2 uM after 72 hrs by MTS assay; format: functional, cell-based
Procedure, shortened: (§2)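 ADR at 3.5 µM (K562/A02) or 0.2 µM (K562), alone or combined with compound at 2.5, 5 or 10 µM, for 72 h. Survival measured by MTS and given as percent growth of untreated control. Mean ± S.D. of three independent experiments; statistics versus ADR alone.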

[5] = test system: K562/A02; test: Growth inhibition of human K562/A02 cells at 3.5 uM after 72 hrs by MTS assay; format: functional, cell-based; procedure, shortened: as §2
[6] = Growth inhibition of human K562/A02 cells at 10 uM after 72 hrs by MTS assay; format: cell-based; conditions: read-out: GI
Procedure, shortened: (§3)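 K562 and K562/A02 cells given compound alone at 10 µM for 72 h. Survival measured by MTS and expressed as percent of untreated control. Three independent experiments.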

[7] = test system: K562; test: Potentiation of adriamycin-induced cytotoxicity against human K562 cells at 2.5 to 10 uM after 72 hrs by MTS assay; format: functional, cell-based; procedure, shortened: as §2
[8] = test system: K562; test: Induction of rhodamine-123 accumulation in human K562 cells preincubated for 1 hr prior rhodamine 123 addition measured after 30 mins by flow cytometry relative to control; format: functional, cell-based
Procedure, shortened: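 Cells (1×10⁶) pre-incubated with compound or 0.1% DMSO vehicle at 37 °C for 1 h. Rhodamine 123 then added to 0.5 µM for 30 min. Cell-associated fluorescence read by flow cytometry. Fold change = fluorescence divided by that of DMSO control cells; mean ± S.D. of three independent experiments.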

[9] = molecular target: T1, ATP-dependent translocase ABCB1 (Homo sapiens, UniProt P08183); test: Inhibition of P-glycoprotein in human K562/A02 cells assessed as potentiation of adriamycin-induced cytotoxicity at 10 uM preincubated for 24 hrs followed by washout before addition of adriamycin measured after 72 hrs by MTS assay (reference value: 33.59 uM); format: cell-based; conditions: k562/a02, 72 h
Procedure, shortened: (§4)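 K562/A02 cells (1×10⁵/well) cultured overnight, then treated with 10 µM compound for 24 h. Washed three times with PBS and moved to compound-free medium. ADR at various concentrations added 0, 6, 12 or 24 h after removal, then 72 h further incubation. Read by MTS at 490 nm; ADR IC50 derived; mean ± S.E. of triplicates.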

[10] = Growth inhibition of human K562 cells at 10 uM after 72 hrs by MTS assay; format: cell-based; conditions: read-out: GI; procedure, shortened: as §3
[11] = Effect on P-gp ATPase activity assessed as relative light units at 40 uM by P-gp-GloTM assay (reference value: 242328 +/- 1398 RLU)
[12] = molecular target: T1, ATP-dependent translocase ABCB1; test: Inhibition of P-glycoprotein in human K562/A02 cells assessed as potentiation of adriamycin-induced cytotoxicity by measuring survival rate at 10 uM after 72 hrs by MTS assay (reference value: 95%); format: cell-based; conditions: k562/a02, 72 h
[13] = Cytotoxicity against human K562/A02 cells assessed as survival rate at 10 uM after 72 hrs by MTS assay; format: cell-based; conditions: read-out: Activity; procedure, shortened: as §3
[14] = molecular target: T1, ATP-dependent translocase ABCB1; test: Inhibition of P-glycoprotein in human K562/A02 cells assessed as potentiation of adriamycin-induced cytotoxicity by measuring survival rate at 5 uM after 72 hrs by MTS assay (reference value: 95%); format: cell-based; conditions: k562/a02, 72 h; procedure, shortened: as §2
[15] = Down regulation of P-gp mRNA level in human K562/A02 cells at 10 uM after 72 hrs by RT-PCR analysis; format: functional, cell-based
[16] = molecular target: T1, ATP-dependent translocase ABCB1; test: Inhibition of P-glycoprotein in human K562/A02 cells assessed as potentiation of adriamycin-induced cytotoxicity by measuring survival rate at 2.5 uM after 72 hrs by MTS assay (reference value: 95%); format: cell-based; conditions: k562/a02, 72 h; procedure, shortened: as §2
[17] = test system: K562/A02; test: Inhibition of Pgp-mediated rhodamine 123 efflux in human K562/A02 cells assessed as intracellular rhodamine 123 accumulation at 3.3 uM preincubated for 30 mins measured after 60 mins by fluorescence microscopy relative to control; format: cell-based
Procedure, shortened: (§5)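 Efflux assay: K562/A02 cells incubated 30 min with 0.5 µM rhodamine 123 plus compound (0.33, 3.3 or 10 µM). Cells washed twice with PBS, resuspended in medium and left 60 min at 37 °C to efflux dye. Retained dye viewed by fluorescence microscopy, with flow cytometry in parallel; 0.1% DMSO as vehicle control.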

[18] = molecular target: T1, ATP-dependent translocase ABCB1; test: Inhibition of P-glycoprotein in human K562/A02 cells assessed as potentiation of adriamycin-induced cytotoxicity at 10 uM preincubated for 24 hrs followed by washout addition of adriamycin at 6 hrs post washout measured after 72 hrs by MTS assay (reference value: 35.15 uM); format: cell-based; conditions: k562/a02, 72 h; procedure, shortened: as §4
[19] = test system: K562/A02; test: Inhibition of Pgp-mediated rhodamine 123 efflux in human K562/A02 cells assessed as intracellular rhodamine 123 accumulation preincubated for 30 mins measured after 60 mins by fluorescence microscopy relative to control; format: cell-based; procedure, shortened: as §5
[20] = molecular target: T1, ATP-dependent translocase ABCB1; test: Inhibition of P-glycoprotein in human K562/A02 cells assessed as potentiation of adriamycin-induced cytotoxicity at 10 uM preincubated for 24 hrs followed by washout addition of adriamycin at 12 hrs post washout measured after 72 hrs by MTS assay (reference value: 54.11 uM); format: cell-based; conditions: k562/a02, 72 h; procedure, shortened: as §4
[21] = Down regulation of P-gp level in human K562/A02 cells at 10 uM after 72 hrs by Western blotting analysis; format: functional, cell-based
[22] = molecular target: T1, ATP-dependent translocase ABCB1; test: Inhibition of P-glycoprotein in human K562/A02 cells assessed as potentiation of adriamycin-induced cytotoxicity at 2.5 to 10 uM after 72 hrs by MTS assay; format: cell-based; conditions: k562/a02, 72 h; procedure, shortened: as §2
[23] = molecular target: T1, ATP-dependent translocase ABCB1; test: Inhibition of P-glycoprotein in human K562/A02 cells assessed as potentiation of adriamycin-induced cytotoxicity at 10 uM preincubated for 24 hrs followed by washout addition of adriamycin at 24 hrs post washout measured after 72 hrs by MTS assay (reference value: 51.67 uM); format: cell-based; conditions: k562/a02, 72 h; procedure, shortened: as §4
[24] = Effect on P-gp ATPase activity assessed as relative light units at 200 uM by P-gp-GloTM assay
Procedure, shortened: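 P-gp ATPase measured by luminescence of remaining ATP; RLU inversely related to ATPase activity. Means of three separate experiments; Student's t test against untreated.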

T1 sequence (P08183 whole entry): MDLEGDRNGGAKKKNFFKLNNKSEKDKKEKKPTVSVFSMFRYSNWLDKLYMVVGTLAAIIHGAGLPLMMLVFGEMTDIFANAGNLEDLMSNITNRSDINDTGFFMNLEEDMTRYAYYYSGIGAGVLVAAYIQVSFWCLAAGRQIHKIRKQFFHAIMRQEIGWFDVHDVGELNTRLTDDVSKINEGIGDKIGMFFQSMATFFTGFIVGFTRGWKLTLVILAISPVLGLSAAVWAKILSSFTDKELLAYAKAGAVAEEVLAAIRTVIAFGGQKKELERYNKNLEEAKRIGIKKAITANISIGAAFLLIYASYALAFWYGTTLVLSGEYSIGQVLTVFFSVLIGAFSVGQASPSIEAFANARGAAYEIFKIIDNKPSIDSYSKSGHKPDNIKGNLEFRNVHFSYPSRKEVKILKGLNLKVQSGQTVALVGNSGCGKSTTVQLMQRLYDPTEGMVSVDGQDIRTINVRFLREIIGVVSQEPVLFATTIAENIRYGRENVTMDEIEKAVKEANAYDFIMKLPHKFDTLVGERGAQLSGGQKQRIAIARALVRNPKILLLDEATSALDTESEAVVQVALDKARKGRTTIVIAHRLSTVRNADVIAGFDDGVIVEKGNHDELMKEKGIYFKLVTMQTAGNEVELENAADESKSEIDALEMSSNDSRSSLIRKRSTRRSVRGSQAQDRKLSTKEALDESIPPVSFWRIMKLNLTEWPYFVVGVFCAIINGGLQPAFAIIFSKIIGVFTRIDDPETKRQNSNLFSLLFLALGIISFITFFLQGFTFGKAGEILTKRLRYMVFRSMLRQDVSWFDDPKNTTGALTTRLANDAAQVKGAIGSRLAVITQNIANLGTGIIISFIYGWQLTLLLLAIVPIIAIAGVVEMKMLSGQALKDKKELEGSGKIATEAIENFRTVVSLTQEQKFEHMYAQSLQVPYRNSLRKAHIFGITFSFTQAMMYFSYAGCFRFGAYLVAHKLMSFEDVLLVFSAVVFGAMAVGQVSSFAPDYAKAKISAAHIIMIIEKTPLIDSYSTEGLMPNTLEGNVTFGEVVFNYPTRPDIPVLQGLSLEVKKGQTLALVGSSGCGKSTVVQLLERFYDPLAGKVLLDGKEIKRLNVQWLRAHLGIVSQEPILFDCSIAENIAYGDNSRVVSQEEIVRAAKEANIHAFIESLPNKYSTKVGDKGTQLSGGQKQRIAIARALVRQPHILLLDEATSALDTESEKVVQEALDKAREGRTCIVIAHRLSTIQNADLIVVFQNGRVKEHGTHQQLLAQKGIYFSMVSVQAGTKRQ

Molecule | pIC50 [1] | pIC50 [2] | inhibition at 72 h, 10 µM [6] [%] | Activity [8] | inhibition at 72 h, 10 µM [10] [%] | further results
COC(=O)c1cc(OC)c2c(c1-c1c(/C=C/C(=O)c3ccc([N+](=O)[O-])cc3)cc(OC)c3c1OCO3)OCO2 | 4.13 | < 4.00 | – | – | – | –
COC(=O)c1cc(OC)c2c(c1-c1c(/C=C/C(=O)c3ccc(OC)cc3OC)cc(OC)c3c1OCO3)OCO2 | < 4.00 | < 4.00 | – | – | – | –
COC(=O)c1cc(OC)c2c(c1-c1c(/C=C(\C#N)C(=O)c3ccc(C)cc3)cc(OC)c3c1OCO3)OCO2 | 4.21 | 4.32 | – | – | – | –
COC(=O)c1cc(OC)c2c(c1-c1c(C(=O)OC)cc(OC)c3c1OCO3)OCO2 [BIFENDATE] | < 4.00 | < 4.00 | – | – | – | –
COC(=O)c1cc(OC)c2c(c1-c1c(/C=C(\C#N)C(=O)c3ccc(OC)cc3)cc(OC)c3c1OCO3)OCO2 | < 4.00 | 4.43 | – | – | – | –
COC(=O)c1cc(OC)c2c(c1-c1c(/C=C/C(=O)c3ccc(O)cc3)cc(OC)c3c1OCO3)OCO2 | < 4.00 | < 4.00 | – | – | – | –
COc1cccc2c1C(=O)c1c(O)c3c(c(O)c1C2=O)C[C@@](O)(C(=O)CO)C[C@@H]3O[C@H]1C[C@H](N)[C@H](O)[C@H](C)O1 [DOXORUBICIN] | 6.37 | 4.33 | – | – | – | selectivity ratio [3]: 108; growth inhibition (GI) [4]: inactive; growth inhibition (GI) [5]: inactive
COc1ccc(CCN(C)CCCC(C#N)(c2ccc(OC)c(OC)c2)C(C)C)cc1OC (stereo not given) | – | – | < 10 | inactive | < 10 | Activity [7]: inactive; inhibition (INH) [9]: Active
COC(=O)c1cc(OC)c2c(c1-c1c(/C=C/C(=O)c3cc(OC)c(OC)c(OC)c3)cc(OC)c3c1OCO3)OCO2 | 3.76 | < 3.70 | < 10 | inactive | < 10 | –
COC(=O)c1cc(OC)c2c(c1-c1c(/C=C/C(=O)c3ccccc3)cc(OC)c3c1OCO3)OCO2 | < 4.00 | < 4.00 | – | – | – | –
COC(=O)c1cc(OC)c2c(c1-c1c(/C=C/C(=O)c3cc(C)ccc3C)cc(OC)c3c1OCO3)OCO2 | < 3.70 | < 3.70 | < 10 | inactive | < 10 | RLU [11]: 271000; Activity [12]: 5%; viability at 72 h, 10 µM [13]: 95%; Activity [14]: 20%; Activity [15]: inactive; Activity [16]: 46%; Activity [7]: inactive; inhibition [17]: Active; inhibition (INH) [18]: Active; inhibition [19]: Dose-dependent effect; inhibition (INH) [9]: Active; inhibition (INH) [20]: Active; Activity [21]: inactive; inhibition (INH) [22]: Active; inhibition (INH) [23]: Active
COC(=O)c1cc(OC)c2c(c1-c1c(/C=C/C(=O)c3ccc(OC)cc3)cc(OC)c3c1OCO3)OCO2 | < 4.00 | < 4.00 | – | – | – | –
SODIUM ORTHOVANAD | – | – | – | – | – | RLU [24]: 282000
COC(=O)c1cc(OC)c2c(c1-c1c(/C=C(\C#N)C(=O)c3cc(OC)c(OC)c(OC)c3)cc(OC)c3c1OCO3)OCO2 | 4.22 | 4.41 | – | – | – | –
COC(=O)c1cc(OC)c2c(c1-c1c(/C=C/C(=O)c3ccccc3OC)cc(OC)c3c1OCO3)OCO2 | < 3.70 | < 3.70 | < 10 | inactive | < 10 | Activity [15]: inactive; Activity [21]: inactive; inhibition (INH) [22]: Active
COC(=O)c1cc(OC)c2c(c1-c1c(/C=C/C(=O)c3cc(OC)ccc3OC)cc(OC)c3c1OCO3)OCO2 | < 3.70 | < 3.70 | < 10 | inactive | < 10 | Activity [15]: inactive; Activity [21]: inactive; inhibition (INH) [22]: Active
